A selection: hits, their analogues and other compounds. The true share with any hit is near 2.4%.
TbMetRS inhib: T. brucei MetRS inhibitors, primary screen, biochemical, luminescence; methionyl-tRNA synthetase (Trypanosoma brucei brucei); purified T. brucei MetRS, ATP depletion, Kinase-Glo luminescence; inhibition, % at 11.9 µM; 360,000 compounds, 0.4% hits; AID 624268, 2012;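 active = inhibition above a per-plate cutoff of the control wells' mean inhibition plus 3 SD, cut at about 5.5% in these data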;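 note: 0% = DMSO wells median and 100% = median of wells with control inhibitor compound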
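Dosing: 11.9 µM single point; system: parasite MetRS enzyme; technique: luminescence of leftover ATP; times: 15 min enzyme-compound preincubation, 2 h reaction, 10 min detection, 25 °C; replicates: each compound tested once; read-out basis: percent inhibition relative to median high and low control wells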
MC4R barr agon: MC4R agonists recruiting beta-arrestin, primary screen, cell-based, luminescence, agonist arm of biased-ligand search | U2OS MC4R beta-arrestin complementation; percent of melanotan II response, DMSO zero | 360,000 compounds, 0.98% hits | activation, % at 8.9 µM | AID 540308, 2011;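 active = activation above a per-plate cutoff, the mean activation of sample wells on that plate plus 3 SD, cut at about 8% in these data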
NTR1 agonist: agonists of human NTR1, primary screen, imaging, U2OS cells, beta-arrestin-GFP, high content; Neurotensin receptor type 1 (Homo sapiens), P30989; NTR1-U2OS beta-arrestin-GFP spot imaging, agonist mode; activation, % at 20 µM; 330,000 compounds, 0.17% hits; AID 493036, 2011;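 active = activation at or above 40% of the spot to cytoplasm intensity ratio, with at least 20 cells analyzed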;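 note: 0% = DMSO without peptide and 100% = 100 nM NTR1 peptide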
Target sequence (P30989 whole entry, looked up): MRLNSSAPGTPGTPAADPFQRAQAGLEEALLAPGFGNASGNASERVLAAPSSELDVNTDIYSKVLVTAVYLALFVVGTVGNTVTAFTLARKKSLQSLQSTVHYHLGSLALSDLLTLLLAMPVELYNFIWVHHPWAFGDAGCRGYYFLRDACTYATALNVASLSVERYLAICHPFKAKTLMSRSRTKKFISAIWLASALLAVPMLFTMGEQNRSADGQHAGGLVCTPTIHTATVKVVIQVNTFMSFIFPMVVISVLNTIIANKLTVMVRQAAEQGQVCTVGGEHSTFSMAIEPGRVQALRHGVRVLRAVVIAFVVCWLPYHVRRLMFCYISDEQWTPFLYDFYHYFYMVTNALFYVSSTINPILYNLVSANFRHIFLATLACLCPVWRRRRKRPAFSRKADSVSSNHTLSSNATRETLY
MC4R antagonist: MC4R antagonists of cAMP signaling, primary screen, cell-based, TR-FRET, antagonist arm of biased-ligand search; Melanocortin receptor 4 (Homo sapiens), P32245; MC4R-expressing cells, MTII-stimulated cAMP, LANCE TR-FRET; inhibition, % at 6.5 µM; 360,000 compounds, 0.48% hits; AID 540295, 2011;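 active = inhibition above its plate's cutoff, the mean of tested wells on that plate plus 3 SD, cut at about 29% in these data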;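 note: 0% = Melanotan II alone and 100% = Melanotan II plus saturating MCL0020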
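Material – human MC4R-expressing U2OS cells · Repeats – no replicates · Detection – TR-FRET with Eu-cAMP and labeled anti-cAMP, 671 nm · Times – compound 30 min, challenge 1 h, detection 1 h · Compound – single nominal compound dose of 6.5 µM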
H9c2 TAG inh: inhibitors of triacylglycerol accumulation, primary screen, cell-based, uHTS, fluorescence, H9c2; 230,000 compounds, 0.66% hits; inhibition, % at 12.5 µM; AID 651582, 2012; H9c2 cells, Nile Red lipid (TAG) fluorescence; cells loaded with 200 µM oleic acid;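 active = pattern-corrected inhibition of lipid staining of at least 50% with the nuclear-stain viability signal not falling by more than 50%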;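 note: 0% = DMSO wells and 100% = triacsin C control wells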
aDG glyco up: activators of alpha-DG glycosylation, primary screen, uHTS, Pro5-aDG cells, AlphaScreen. alpha-DG glycosylation AlphaScreen (IIH6); 0% Pro5, 100% B10-LARGE cell signal. 360,000 compounds, 0.22% hits. activation, % at 10 µM;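 active = activation of at least 8% versus controls, or a plate z-score of at least 8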;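 note: Pro5 are CHO cells carrying HIG-tagged alpha-DG that lacks glycosylation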
Numbers without * were called inactive; · = no result shown.

SMILES	TbMetRS inhib	MC4R barr agon	NTR1 agonist	MC4R antagonist	H9c2 TAG inh	aDG glyco up
Nc1nc2ccccc2cc1C(=O)NCc1ccc(-c2ccccc2)cc1	-1	·	·	·	·	1
CC(C)(C)c1ccc(C(O)c2ncc(-c3ccccc3F)[nH]2)cc1 (centres undefined)	0	8.2*	·	0	-4	0
Cc1cc(NC(=O)CS(=O)(=O)c2cn(Cc3cccc(C(F)(F)F)c3)c3ccccc23)no1	0	-1	·	2	-16	2
O=C(O)CSc1cc(NS(=O)(=O)c2ccc(Cl)cc2)c2ccccc2c1O	0	-1	·	13	·	3.8*
CCOc1ccc(NS(=O)(=O)c2ccc(N)cc2)cc1	0	-3	-2	-3	17	0
O=C(Nc1cccc(-c2nc3ccccc3[nH]2)c1)c1cccc(NC(=O)c2ccco2)c1	2	2	41*	8	·	0
CC[C@H](C)Cc1cn([C@@H](CCCN=C(NC(=O)OC(C)(C)C)NC(=O)OC(C)(C)C)C(=O)NCCCCCCCCCCC(=O)N2CCN(C(=O)OC(C)(C)C)CC2)nn1	0	0	45*	24	15	1
N#C/C(=C\c1ccc[nH]1)C(=O)Nc1ccccc1F	0	-3	1	-4	5	0
C=CCNc1nc(-c2sc(NC(=O)C(C)(C)C)nc2C)c(-n2cc(-c3ccccc3)nn2)s1	0	·	·	·	·	1
O=C(NC1CCSc2ccccc21)c1ccc(F)cc1 (centres undefined)	-1	2	0	-1	0	0
CC(=O)Cc1cc(O)c2ccccc2c1OC(=O)c1ccc(Br)cc1	-1	17*	0	-1	32	2
CCOc1ccc(Nc2ccc(N)c(S(=O)(=O)O)c2)cc1	0	-2	·	-8	1	0
O=C(Cn1cc(C(F)(F)F)ccc1=O)N/N=C/c1ccc(O)cc1	0	1	1	21	10	0
CCC(=O)NC(c1ccc(Cl)cc1Cl)c1ccc2cccnc2c1O (centres undefined)	0	-2	2	4	55*	0
COc1cccc(/C=N/Nc2cc(N3CCOCC3)ncn2)c1O	-1	-2	0	-20	71*	0
COc1cc(NC(=O)c2cnc(N)s2)cc(C(=O)Nc2cccc(C(F)(F)F)c2)c1	-1	0	3	3	35	0
CC1(C(=O)NS(=O)(=O)C2CC2)CCN(C(=O)c2cccc(Cl)c2)C1 (centres undefined)	0	-2	·	5	0	0
CC(=O)NC(c1ccccc1)c1nc(-c2ccc3ccccc3c2)cs1 (centres undefined)	0	-1	·	0	-5	0
CC(C)(C)c1cc(Br)c(O)c(N=Nc2ccc(S(=O)(=O)N3CCOCC3)cc2)c1	0	-2	5	6	85*	0
COc1cc2c3nnc(-c4ccc(F)cc4)c-3cn(Cc3ccccc3F)c2cc1OC	-1	12*	·	2	-249	0
COc1ccccc1C(=O)COC(=O)c1ccc(-n2cnnn2)cc1	0	-2	0	-1	-20	0
Cc1nn(Cc2ccccc2Cl)c(C)c1NC(=O)c1cc(-c2ccc(F)cc2)on1	0	8.9*	9	16	·	0
CC(C)(C)C1=CC(=O)C(=O)C(C(C)(C)C)=C1	-1	25*	-2	10	·	0
CCCCNS(=O)(=O)c1ccc2nc(SCC(=O)c3ccccc3OC)[nH]c2c1	13*	-3	2	14	·	0
Clc1ccc(OCCCNCc2ccccc2)c(Br)c1	0	0	25	1	·	0
O=C1c2cccc(Sc3ccccc3)c2C(=O)c2c(Sc3ccccc3)cccc21	-1	-1	1	16	78*	-1
CCCCC[n+]1ccn(C2=C([O-])c3ccccc3C(=O)/C2=N\S(=O)(=O)c2ccc(Cl)cc2)c1	0	-2	0	5	38	4.9*
O=S(=O)(c1ccc(Cl)cc1)N1CCN(Cc2ccc(O)c3ncccc23)CC1	0	0	1	14	53*	0

Screening data deposited in PubChem by several laboratories.
